# HSV replic up: increases HSV replication in cells | AID 1956 | HSV replication augmentation in cells, fold increase | maximum fold increase | 0.005% of 220,000 active; in the data active means maximum fold increase above about 1.5; inconclusive means no clear call, values can overlap the other calls; tested in PC3 cells
# MT stabilize HCS: microtubule stabilization, imaging screen; AID 2205; % tubulin-high responders, % at 10 µM; 0.83% of 200,000 active; HeLa tubulin immunostaining HCS, 24 h; share of cells brighter than vehicle mean+2SD;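 active means plate Z-score above 3 for both tubulin-high and condensed-nucleus cell shares, with cell loss under 80%, at 10 µM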;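 further: anti alpha tubulin signal scored within the nucleus-defined area of each cell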
# Furin inhibitor: inhibitors of human furin; P09958; purified furin, fluorogenic substrate cleavage; inhibition, % at 20 µM or 30 µM; 0.061% of 220,000 active; in the data active means inhibition above about 25%
# Target sequence (P09958 108-714 limits assumed): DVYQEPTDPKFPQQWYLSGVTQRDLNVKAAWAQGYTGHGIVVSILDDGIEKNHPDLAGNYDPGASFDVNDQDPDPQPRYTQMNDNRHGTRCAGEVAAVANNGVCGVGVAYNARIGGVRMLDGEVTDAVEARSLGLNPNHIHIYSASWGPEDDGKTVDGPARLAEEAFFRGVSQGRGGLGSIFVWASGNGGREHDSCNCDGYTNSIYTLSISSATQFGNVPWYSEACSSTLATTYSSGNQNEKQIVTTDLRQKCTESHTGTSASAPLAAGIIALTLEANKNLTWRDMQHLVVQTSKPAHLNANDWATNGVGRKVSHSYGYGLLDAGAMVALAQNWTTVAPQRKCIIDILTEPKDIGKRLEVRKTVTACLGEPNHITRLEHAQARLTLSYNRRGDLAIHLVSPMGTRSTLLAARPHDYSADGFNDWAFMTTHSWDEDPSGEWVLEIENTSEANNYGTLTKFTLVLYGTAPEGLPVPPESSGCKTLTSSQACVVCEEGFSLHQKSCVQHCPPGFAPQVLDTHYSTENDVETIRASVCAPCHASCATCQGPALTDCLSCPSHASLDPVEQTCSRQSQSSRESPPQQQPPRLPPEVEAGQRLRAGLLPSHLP
# Ins promoter up: MIN6 insulin promoter up-regulation; MIN6 insulin promoter-GFP reporter, high-content imaging; hits give high values; z-score at 5 µM; 0.3% of 190,000 active;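 active means z-score above 3 at 5 µM with at least 500 cells counted in the well; inconclusive means wells under 500 cells, flagged as cytotoxic or low count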
# Autophagy HCS: autophagy modulation, high-content screen | MEF GFP-LC3 puncta imaging; test concentration mostly 10 µM | calls only at 10 µM (by protocol) | 0.98% of 190,000 active | AID 463193;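 active means percentage of spot-positive cells more than 3 SD above its plate mean, without a fluorescence outlier flag or 80% toxicity; inconclusive means no clear call, values can overlap the other calls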;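 further: spot-positive cell cutoff set from DMSO-treated cells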
# b-catenin transl: modulators of beta-catenin nuclear translocation | nuclear translocation activity, % at 5 µM | HeLa beta-catenin nuclear translocation, immunofluorescence imaging | 0.3% of 190,000 active | AID 1665;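 active means nuclear translocation activity above 50% at 5 µM, with a well cell count of 50 or more; inconclusive means wells under 50 cells across six images, flagged as toxic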;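 further: per-cell ratio of nuclear to cytoplasmic median beta-catenin stain intensity; plate controls were DMSO negative control for no effect and GSK-3 inhibitor IX positive control for full effect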
#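 Technique: fluorescence imaging of beta-catenin antibody stain plus DAPI / Material: human HeLa cell line / Incubation: compound treatment 24 h, 37°C, 5% CO2 / Read-out basis: % activation of per-cell nuclear versus cytoplasmic median beta-catenin signal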
# * marks the source's active call; other numbers are inactive results; i = inactive; u = inconclusive; x = no result shown; + = active, no number. Only some compounds are listed: those with a hit (about 1.9% of all), similar ones and a draw of the others.
SMILES,HSV replic up,MT stabilize HCS,Furin inhibitor,Ins promoter up,Autophagy HCS,b-catenin transl
Cc1cc(SCCOc2ccccc2)nc(N)n1,i,3,-12,3.1*,i,-2
COc1ccc(/C=N/NC(=O)c2cccc([N+](=O)[O-])c2)cc1OC(=O)c1ccccc1,i,41*,-17,-0.01,i,-4
O=C1CN(C(=O)COc2ncnc3ccccc23)c2ccccc2N1,i,3,-13,4*,i,x
CCc1cc(C(=O)OC)c(NC(=O)CC2Nc3cc(C)c(C)cc3NC2=O)s1 (centres undefined),i,1,0,0.06,+,-2
CCCCNC(=S)NC(=O)c1ccc(Cl)cc1Cl,i,3,-13,3.1*,i,2
COc1ccc(N=CC2=C(O)CC(c3ccccc3)CC2=O)c(OC)c1 (centres undefined),i,27*,12,1.1,i,x
CSc1nnc(-c2sc3cc(C(F)(F)F)cnc3c2-c2ccccc2)n1C,i,40*,-14,-0.57,i,x
O=C(N/N=C/c1c(Cl)cccc1Cl)c1n[nH]c2c1CCCC2,i,5,-14,x,i,0
CCOc1ccccc1N1CCN(C(=O)C2c3ccccc3Oc3ccccc32)CC1,i,40*,2,-1.6,i,60*
COC(=O)C1=C[C@@H](C(=O)OC)[C@@H]2C3=C(C(=O)[C@@]2(C)NC(=O)c2ccccc2)[C@H](C)C(C(=O)OC)=C(C(=O)OC)[C@@H]3C1,i,x,x,x,x,x
CCCNC(=O)Cn1c(=O)/c(=C\c2ccc(-c3cccc([N+](=O)[O-])c3)o2)s/c1=C\C(=O)C(C)(C)C,i,3,8,1.5,+,4
CCn1c(SCC(=O)c2c[nH]c3ccccc23)nc2cc(S(=O)(=O)N3CCOCC3)ccc21,i,3,-14,3.1*,i,7
Cc1cc(C)nc(NC(=NCCc2c[nH]c3ccccc23)NC(=O)C(C)(C)C)n1,i,x,-17,0.29,x,2
O=c1[nH]c2ccc(F)cc2[nH]c1=O,i,4,-18,0.15,+,1
CC(=O)c1cc2c(cc1NS(=O)(=O)c1ccc3c(c1)OCCO3)OCO2,i,2,-25,0.16,i,-8
CCCc1cc(-c2[nH]ncc2-c2ccc3c(c2)OCCCO3)c(O)cc1OC,i,47*,-21,1.3,i,3
COc1ccc(NC(=O)c2sc3nc(Cc4ccccc4)cc(C(F)(F)F)c3c2N)cc1OC,i,i,-10,-0.33,i,-1
COC(=O)NC(=S)Nc1ccc(Oc2ccc(Cl)cc2Cl)c(Cl)c1,i,26*,-15,x,i,-3
Nc1ccccc1-c1nnn(CC(=O)N2CCCc3ccccc32)n1,i,3,-22,x,+,-2
COc1ccc(CN2CCCC(CNC(=O)c3ccc(F)cc3)C2)c(C)c1C (centres undefined),i,1,-13,x,i,-1
COc1ccc2c(C)cc(SCC(=O)N(C)C3CCS(=O)(=O)C3)nc2c1 (centres undefined),i,5,-17,x,+,-2
COc1ccc(NCC(=O)n2c(C)c(C)c3ccccc32)cc1,i,20*,-22,-0.44,i,41
COc1ccc(Cl)c(N2CCN(CCCNC(=O)Nc3ccc(C)cc3)CC2)c1,x,4,-9,-1.1,+,-1
CCC1(CC)NC(=O)N(CC(=O)OCC(=O)Nc2sccc2C#N)C1=O,i,3,-26,-0.22,i,-5
Cc1cccc(C(=O)N2CCN(C(=O)c3cccc(C)c3)C(C)C2)c1 (centres undefined),i,4,-14,x,+,x
SMILES,HSV replic up,MT stabilize HCS,Furin inhibitor,Ins promoter up,Autophagy HCS,b-catenin transl
CCOC(=O)c1cnc(SC)nc1Oc1cccc(NS(=O)(=O)c2ccc(C)cc2)c1,i,15,-10,-0.51,+,0
CC(=O)Nc1ncc(Cc2cccc(Cl)c2Cl)s1,i,4,-25,0.54,i,0
NNC(=O)c1nc(Cl)c(Cl)c(N)c1Cl,i,x,-22,-0.72,x,0
Cc1cc(C(=O)NC(Cc2ccccc2)C(=O)O)c(C)o1 (centres undefined),i,x,-19,-0.17,x,0
COC(=O)c1ccccc1NC(=O)CSc1nc(-c2ccco2)cc(C(F)(F)F)n1,i,14*,-22,0.18,i,-2
C=CCn1c(-c2cccc(Cl)c2)n[nH]c1=S,i,8,-21,0.52,i,-7
O=C(O)CCNC(=O)c1ccc(N=Nc2ccc(O)c(C(=O)O)c2)cc1,i,x,x,x,x,x
COc1cccc(-n2c(SCc3ccccn3)nc3c(c2=O)SCC3)c1,i,2,-15,-0.14,i,x
CCC(=Nc1ccccc1OC)C1=C(O)CC(c2ccccc2)CC1=O (centres undefined),i,15*,-14,-0.1,i,32
Cc1nc2sc3c(c2c(=O)[nH]1)CCCCC3,i,x,-10,0.54,x,1
COc1ccc2cc3cc(C(=O)NCc4ccccn4)oc3nc2c1,x,3,-74,3.3*,i,1
COc1cc(OC)cc(C(=O)NCC(=O)OCc2nc3ccccc3s2)c1,i,5,-17,1.1,i,1
OC(CNCc1ccc(Cl)cc1)(c1ccccc1)c1ccc(F)cc1 (centres undefined),i,2,-8,x,+,3
Cc1nc(C)c(/C(O)=C/c2nc3ccc([N+](=O)[O-])cc3oc2=O)o1,i,4,-17,0.46,i,0
CCOc1ccc(-n2c(C)cc(C(=O)CCl)c2C)cc1,i,3,-17,-2.7,+,1
CCN(CC)C(=O)c1ccc(/C=C/c2c[nH]c3ccccc23)[n+](C)c1,i,3,5,1.2,i,x
O=C1c2cccc3c(N4CCCCC4)ccc(c23)C(=O)N1c1ccccc1O,u,3,-23,x,i,1
COc1cccc(N=Nc2c(N)[nH]n3c(=O)c4c(nc23)CCCC4)c1,i,3,-7,0.13,+,1
COc1ccc(/C=N/Nc2c(Cl)cc(Cl)cc2Cl)cc1CN1CCOCC1,i,4,-21,-0.1,i,-2
COc1ccccc1C1=NN(C2=NN=C(N)Cc3ncnn32)C(O)(C(F)(F)F)C1 (centres undefined),i,4,-5,-0.11,i,-4
CCCCNC(=S)N(C)/N=C/c1c(F)c(F)c(F)c(F)c1F,i,8,5,-0.06,i,x
Nc1nn(-c2ccccc2)c(N)c1N=Nc1ccccc1,i,22*,9,-0.13,i,89*
COc1ccc(Br)cc1/C=N/NC(=O)c1cc(OC)c(OC)c(OC)c1,i,10,-21,0.74,i,x
COc1cc(C(=O)N/N=C/c2ccsc2C)cc(OC)c1OC,i,11,-5,-0.11,i,163*
CC1=NNC(=O)/C1=C\c1cn(-c2ccccc2)nc1-c1ccc(Cl)cc1,i,79,-19,0.35,+,1
CCCOc1ccc(CCC(=O)N/N=C/c2ccncc2)cc1,i,x,-14,-0.14,x,-1
C=CCN1C(=O)N(/C=C/C)c2cccc3cccc1c23,i,2,6,-0.21,i,x
Cc1ccc(NC(=O)/C(C#N)=C(\N)C(Cl)(Cl)Cl)nc1,i,3,-18,-0.09,+,2
